PubChem BioAssay AID1381 (University of Pittsburgh Molecular Library Screening Center, 2008)
In all, about 220,000 compounds went through this assay and about 1,000 (0.45%) were called active.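 The calls were made as follows: active = plate z-score of nuclear minus cytoplasmic receptor signal below a set negative limit, without overly bright fluorescence or cell loss (cut at about -3.5 in these data, passing the limit was not always enough); inactive = the rest, inconclusive results apart.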 This excerpt belongs to a sample that is enriched for actives.

Assay: inhibitors of GR-EGFP nuclear translocation, primary screen, dynein cargo transport inhibitor project, imaging, high-content, 3617.4 mouse cells (AID 1381)
Conditions: stimulated with dexamethasone, 1 µM
Procedure, shortened: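 Also added: dexamethasone, 1.0 µM final. Medium: tet-free, stripped-serum medium. Detection: fixed, Hoechst-stained cells imaged at 10x for EGFP. Read-out: nuclear-to-cytoplasmic GR-EGFP distribution per well. Times: induction 48 h, compound 1 h, agonist 30 min.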

[1] = measured here: cell count per field, at 20 µM
[2] = measured here: cytoplasmic GR-EGFP intensity, at 20 µM, stronger effect = higher value
[3] = measured here: nuclear GR-EGFP intensity, at 20 µM, stronger effect = lower value
[4] = measured here: cell count per field, at 50 µM
[5] = measured here: cytoplasmic GR-EGFP intensity, at 50 µM, stronger effect = higher value
[6] = measured here: nuclear GR-EGFP intensity, at 50 µM, stronger effect = lower value

SMILES | z-score (at 20 µM, stronger effect = lower value) | z-score [1] | z-score [2] | z-score [3] | z-score (at 50 µM, stronger effect = lower value) | z-score [4] | z-score [5] | z-score [6]
CCC(C)n1c(O)c(/C=N/Nc2nc3c(c(=O)n(C)c(=O)n3C)n2C)c(=O)[nH]c1=S (stereo not given) | -0.95 (inactive) | 0.937 | -0.21 | -0.129 | – | – | – | –
Cc1cc(C=C2C(=O)NC(=O)NC2=O)c(C)n1-c1ccncc1 | 1.16 (inactive) | -1.04 | -0.229 | 0.621 | – | – | – | –
Cc1cccc(N2C(=O)NC(=O)/C(=C\c3cnn(-c4ccccc4)c3)C2=O)c1 | 0.124 (inactive) | -0.649 | -0.166 | 0.444 | – | – | – | –
COc1ccc(NC(=O)c2cn(CCC#N)nc2-c2ccc([N+](=O)[O-])cc2)cc1 | -0.74 (inactive) | 0.149 | -0.33 | -0.871 | – | – | – | –
CCN(CC)C(=O)c1ccc(NC(=O)c2cc(-n3cnnc3)ccc2Cl)cc1 | – | – | – | – | 1.07 (inactive) | -0.204 | -0.239 | 0.487
O=C1NC(=O)N(c2ccccc2)C(=O)/C1=C/c1ccc([N+](=O)[O-])s1 | -5.82 (active) | 0.268 | 2.42 | -2.58 | – | – | – | –
COc1cccc(N2C(=O)NC(=O)/C(=C\c3ccc([N+](=O)[O-])s3)C2=O)c1 | -6.53 (active) | -0.425 | 2.64 | -2.61 | – | – | – | –
Cc1c(C(=O)O)cccc1-n1c(C)cc(/C=C2\C(=O)NC(=O)N(c3ccc4c(c3)OCO4)C2=O)c1C | -0.66 (inactive) | 0.519 | -0.101 | -0.113 | – | – | – | –
CCCC[N+]1(C)C2CC(OC(=O)C(CO)c3ccccc3)CC1C1OC12 (stereo not given) | -0.526 (inactive) | 0.258 | -0.759 | 0.0484 | – | – | – | –
c1cc2c(cc1CCNC1CCCCCC1)OCO2 | – | – | – | – | 1.01 (inactive) | 0.684 | -0.246 | 0.379
Cc1ccccc1N1C(=O)NC(=O)/C(=C\c2cc(C)n(C)c2C)C1=O | -0.127 (inactive) | 0.901 | -0.306 | -0.135 | – | – | – | –
O=C1NC(=O)N(c2ccc(F)cc2)C(=O)/C1=C/c1ccc2c(c1)CCCN2Cc1ccccc1 | -0.735 (inactive) | -0.42 | 4.11 | 0.344 | – | – | – | –
OC1/C(=C/c2ccc(C(F)(F)F)cc2)N2CCC1CC2 (stereo not given) | -1.47 (inactive) | 0.879 | -0.265 | -0.69 | – | – | – | –
CC(c1ccccc1)(c1ccccc1)c1ccncc1 | -0.152 (inactive) | -0.267 | -0.379 | -0.628 | – | – | – | –
CN(C)CC1Oc2ccccc2OC1(O)c1ccccc1 (stereo not given) | -6.23 (active) | 1.09 | 1.79 | -2.55 | – | – | – | –
